Measurements: the RNAGym collection of RNA variant scans (doi:10.1126/science.aae0568)
This sample holds only a part of the variants without activity.

B1: tRNA (parent)
chain: GUUCCGUUGGCGUAAUGGUAACGCGUCUCCCUCCUAAGGAGAAGACUGCGGGUUCGAGUCCCGUACGGAACG

Variants of: B1
Assay: yeast fitness relative to wild type (ratio to wild type); higher = fitter; tRNA-Arg(CCU), competitive growth, 37 C, YPD
Procedure, shortened: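 Genotype frequency changes were the basis for Darwinian fitness relative to wild type. The frequencies came from 100-nucleotide paired-end sequencing of gene amplicons from the start population and each end population of pooled yeast strains with tRNA-Arg(CCU) gene variants at the native locus. Competition ran in YPD at 37°C for 24 hours in six replicates, genotypes needed ≥ 100 starting reads, and estimates < 0.5 were set to 0.5.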
With C4G U7C A20G C27A U59G the yeast fitness was ≤ 0.5. With C4G U8C G25A A42U the yeast fitness was ≤ 0.5. In the case of C4G C34G G67A, the yeast fitness is reported as ≤ 0.5. With C4G G17A U26C U28C A40G A70C the yeast fitness was ≤ 0.5. For C4G U26C A40U C49U, the yeast fitness was ≤ 0.5. In the case of C4G C30U C55U, the yeast fitness is reported as ≤ 0.5. Variant C4U A20G U28C C31U G50C C55U C60G G63A C66U has a yeast fitness of 0.508. In the case of C4G G6C C34G A42G G63C, the yeast fitness is reported as ≤ 0.5. C4G C31G A70C gave a yeast fitness of 0.537. With C4G U53A A65C the yeast fitness was ≤ 0.5. Work on C4G G67C yielded a yeast fitness of 0.883. For C4G G67A, the yeast fitness was 0.913. C4G G25C A45C C46A showed a yeast fitness of 0.619. Variant C4G C31A G58A has a yeast fitness of 0.635. For C4G G10C U35C G38U C46G, the yeast fitness was ≤ 0.5. Work on C4U A14G A70U yielded a yeast fitness of 0.787. Work on C4G G68A yielded a yeast fitness of 0.904. With C4U A15G G23C A37U C49U A65U the yeast fitness was 0.525. In the case of C4G U35C C55A A69U, the yeast fitness is reported as ≤ 0.5. With C4U A14G A20C C34U C55U the yeast fitness was ≤ 0.5. With C4G G56C A70G the yeast fitness was ≤ 0.5. For C4G C29A G50A, the yeast fitness was ≤ 0.5. In the case of C4G G6A C11U G23A A43G, the yeast fitness is reported as ≤ 0.5. In the case of C4G C62A G67C, the yeast fitness is reported as ≤ 0.5. With C4U A15C C29G C30G A43C the yeast fitness was ≤ 0.5. Work on C4G G10C yielded a yeast fitness of 0.659. With C4G U8A G12A G48A C62U the yeast fitness was ≤ 0.5. In the case of C4G C30U A42U G50C G63C, the yeast fitness is reported as ≤ 0.5. For C4G G17A G50A C55U G67C, the yeast fitness was ≤ 0.5. Work on C4U A20G A69C yielded a yeast fitness of 0.817. In the case of C4G C27G C34G G51A, the yeast fitness is reported as ≤ 0.5. With C4U A20G A45U C61A C62U the yeast fitness was 0.546. C4G U7A C29U showed a yeast fitness of 0.504. In the case of C4G C29U C30G G39C, the yeast fitness is reported as ≤ 0.5. In the case of C4G C30A G52C C66U, the yeast fitness is reported as ≤ 0.5. With C4G G38A C55U C60G the yeast fitness was ≤ 0.5. Variant C4G C30U A42U G50C C62A has a yeast fitness of 0.511. Work on C4U A14C C55U G58C yielded a yeast fitness of 0.595. In the case of C4G C24A A42G, the yeast fitness is reported as ≤ 0.5. With C4G C11U A36G G63A the yeast fitness was ≤ 0.5. Work on C4G G10C G12A A36C U54G C60U A70G yielded a yeast fitness of 0.615. For C4G C24A C34A C66A, the yeast fitness was ≤ 0.5. In the case of C4G C61G A65C, the yeast fitness is reported as ≤ 0.5. For C4G G12A C27A C31A G52A G58C A70G, the yeast fitness was ≤ 0.5. C4G G9A G50C showed a yeast fitness of 0.642. C4G U13A G68C gave a yeast fitness of 0.541. With C4G G6A U64A the yeast fitness was 0.651. With C4G G9C G41A U53C C55U U59A A70U the yeast fitness was ≤ 0.5. With C4G U16C C31U A70U the yeast fitness was ≤ 0.5. For C4G U47C U59G, the yeast fitness was ≤ 0.5. For C4G U7A A42C G48C, the yeast fitness was ≤ 0.5. For C4G G6A C30A C34U C46U, the yeast fitness was ≤ 0.5. Variant C4G C33G A65U has a yeast fitness of 0.605. In the case of C4G C27A A43U, the yeast fitness is reported as ≤ 0.5. With C4G G9C C34A A40C the yeast fitness was 0.538. For C4U A14G C34A, the yeast fitness was ≤ 0.5. For C4G U8G G9A C11U C49A, the yeast fitness was ≤ 0.5. With C4U A15C C30G A69C A70G the yeast fitness was ≤ 0.5. Variant C4G C24A A42U U47A C60G has a yeast fitness of 0.62. C4G C34U showed a yeast fitness of 0.624. In the case of C4G C34G, the yeast fitness is reported as 0.574. In the case of C4G G18A A57C, the yeast fitness is reported as ≤ 0.5. In the case of C4G C30G G41C A70U, the yeast fitness is reported as ≤ 0.5. With C4G U8C C34G U47A C49A A65G the yeast fitness was ≤ 0.5. For C4G C11G U13A U59G C61G, the yeast fitness was ≤ 0.5. In the case of C4G C30A C49G A65C, the yeast fitness is reported as ≤ 0.5. C4G G17C C33A G56C A70C showed a yeast fitness of 0.542. With C4G C29G A36C A37U A40C A45G G51A A70U the yeast fitness was ≤ 0.5. For C4G G25A A45G, the yeast fitness was ≤ 0.5. With C4G C55U C66G the yeast fitness was ≤ 0.5. For C4G U8A G12A C34A G50C, the yeast fitness was ≤ 0.5. In the case of C4U A20C C34G A36G A65U, the yeast fitness is reported as ≤ 0.5. With C4G G23A C55A C61A the yeast fitness was 0.667. C4G G6A U47A gave a yeast fitness of 0.61. With C4G G6A U47G the yeast fitness was ≤ 0.5. Variant C4G U7C C27A U59G has a yeast fitness of 0.574. With C4G G10U A14U C24U C33U G52A the yeast fitness was 0.544. In the case of C4G G41A A45U G56C, the yeast fitness is reported as ≤ 0.5. For C4U A14C G44A U54A A70U, the yeast fitness was ≤ 0.5. In the case of C4G C34G G56A U59A, the yeast fitness is reported as ≤ 0.5. For C4G G12C C33G G44C, the yeast fitness was ≤ 0.5. In the case of C4G G44A A45C G63A, the yeast fitness is reported as ≤ 0.5. With C4U A15C C30G G52A A65C the yeast fitness was ≤ 0.5. With C4G U8C C60U G63C G68A the yeast fitness was ≤ 0.5. C4G G10C G12C A21C G48C A57G G68C gave a yeast fitness of 0.519. Variant C4G C27A C46U has a yeast fitness of 0.539. For C4G U16G G48A A57G A69U, the yeast fitness was ≤ 0.5. Work on C4G C11U U28G A45C U53A G63C yielded a yeast fitness of 0.559. For C4G U59C A69C, the yeast fitness was 0.778. With C4G U13A C33G A36G the yeast fitness was ≤ 0.5. For C4G U26A, the yeast fitness was 0.796. Variant C4G U26G has a yeast fitness of 0.856. For C4G U26C, the yeast fitness was 0.993. In the case of C4G C24A C46U C60A, the yeast fitness is reported as 0.521. For C4G G17A C55G A70U, the yeast fitness was ≤ 0.5. In the case of C4G U8G G9A C11U, the yeast fitness is reported as 0.562. C4G C33U gave a yeast fitness of 0.708. With C4G G18A A45C the yeast fitness was ≤ 0.5. C4G U59G showed a yeast fitness of 0.653. In the case of C4G G17A C30U G56A, the yeast fitness is reported as ≤ 0.5. In the case of C4G C22G C24U G41A G67U, the yeast fitness is reported as ≤ 0.5. C4G U19C C62U G63A showed a yeast fitness of 0.545. C4G C31G C55U gave a yeast fitness of 0.516. In the case of C4G U16A A36C A57C C61A U64C, the yeast fitness is reported as ≤ 0.5. In the case of C4G C11G G41C U59G A70G, the yeast fitness is reported as ≤ 0.5. With C4G G6A C22G C62U A70C the yeast fitness was ≤ 0.5. Variant C4G C29U has a yeast fitness of 0.751. With C4G C29G the yeast fitness was 0.69. With C4G U8A G12A G58A the yeast fitness was ≤ 0.5. C4U A14G G48C showed a yeast fitness of 0.659. With C4G U16C G44A G48A G50C C66G the yeast fitness was ≤ 0.5. With C4U A15U U16A G23C G25A A57U A69U the yeast fitness was ≤ 0.5. With C4G C22G G67C the yeast fitness was 0.528. In the case of C4G U7A G9A C11U C30G, the yeast fitness is reported as 0.545. With C4G U35C C55G the yeast fitness was ≤ 0.5. C4G C49U C66U showed a yeast fitness of 0.681. Variant C4G C29G C60A G67C has a yeast fitness of 0.564. For C4G G9C C27A A36G C46A C55U A65C, the yeast fitness was ≤ 0.5. For C4G G17C C33G U47A, the yeast fitness was 0.689. With C4G U7G A69U the yeast fitness was ≤ 0.5. With C4G U32A C34G G41C G68A the yeast fitness was ≤ 0.5. For C4G U13A C30G, the yeast fitness was ≤ 0.5. In the case of C4G C11G U26A, the yeast fitness is reported as ≤ 0.5. For C4G C49G G56U U64C A65C A70C, the yeast fitness was 0.635. Variant C4G G17A A36U has a yeast fitness of 0.691. For C4G G9A U32C C33U, the yeast fitness was ≤ 0.5. C4G C11U A40C A57U showed a yeast fitness of 0.623. In the case of C4U A15U A45G C62G, the yeast fitness is reported as ≤ 0.5. In the case of C4G U7C C27A, the yeast fitness is reported as ≤ 0.5. With C4G G18C A37C A57C the yeast fitness was ≤ 0.5. For C4U A20G U32G A43C A45U, the yeast fitness was ≤ 0.5. In the case of C4G C27A U32G G39U G41C C66G, the yeast fitness is reported as ≤ 0.5. C4U A14G A40U gave a yeast fitness of 0.593. With C4G G23C C66A the yeast fitness was ≤ 0.5. Variant C4G C24G C34U U47A G48C C60U has a yeast fitness of 0.521. For C4G G17A A43U C60A, the yeast fitness was ≤ 0.5. Work on C4G U35C C49U yielded a yeast fitness of 0.533. With C4G C22U C49A the yeast fitness was ≤ 0.5. For C4G U7A C11A A21C C29U C49U, the yeast fitness was ≤ 0.5. For C4G G9A A45C A57C G58C, the yeast fitness was ≤ 0.5. C4G U13G gave a yeast fitness of 0.882. In the case of C4G U13C, the yeast fitness is reported as 0.886. For C4U A15C G41A G63C, the yeast fitness was ≤ 0.5. In the case of C4U A15U G68A, the yeast fitness is reported as ≤ 0.5. In the case of C4G C33U A37U G38A A42C, the yeast fitness is reported as ≤ 0.5. In the case of C4G G12U A14C C49U A65G, the yeast fitness is reported as 0.513. In the case of C4G G17C C33G U59C, the yeast fitness is reported as ≤ 0.5. In the case of C4U A15G G23A C34G, the yeast fitness is reported as ≤ 0.5. In the case of C4U A15U U28C A57G, the yeast fitness is reported as ≤ 0.5. With C4G C55U C61A the yeast fitness was ≤ 0.5. In the case of C4G G10A U13A U26G C27G C29U C33U U53C C61U, the yeast fitness is reported as ≤ 0.5. In the case of C4G G9A G39A, the yeast fitness is reported as 0.576. With C4G U47G U59A C66A the yeast fitness was ≤ 0.5. In the case of C4G U7A U19C A20C C24U U53C, the yeast fitness is reported as ≤ 0.5. Variant C4G U8C U16A A21C C24G A45C G48A G67A has a yeast fitness of 0.53. With C4U A14U C22U A40U G44C A57C the yeast fitness was ≤ 0.5. In the case of C4G C11G U64A, the yeast fitness is reported as ≤ 0.5. With C4G U26A C30U G48A U54A C55G A65U the yeast fitness was ≤ 0.5. In the case of C4U A20G, the yeast fitness is reported as 0.979. For C4U A20U, the yeast fitness was 0.988. In the case of C4G U8A C31G, the yeast fitness is reported as ≤ 0.5. For C4G C11G C34U G38A G44C, the yeast fitness was ≤ 0.5. In the case of C4G U8G C24A C31G G50A A69U, the yeast fitness is reported as ≤ 0.5. C4G U7G A43C showed a yeast fitness of 0.687. For C4G G9C C46A U59A U64A, the yeast fitness was ≤ 0.5. With C4G C34U G41A the yeast fitness was ≤ 0.5. For C4G C62U A69U, the yeast fitness was 0.672.
